Source: ChEMBL document CHEMBL2163240, “Griseusins F and G, spiro-naphthoquinones from a tin mine tailings-derived alkalophilic Nocardiopsis species” (J Nat Prod, 2012)
In brackets after ≈: the same amount, converted by molar mass.

Key:
[1] = tested on: Micrococcus luteus; experiment: Antibacterial activity against Micrococcus luteus after overnight incubation by agar well diffusion assay; assay type: functional
[2] = tested on: Staphylococcus aureus; experiment: Antibacterial activity against Staphylococcus aureus ATCC 29213 after overnight incubation by agar well diffusion assay; assay type: functional
[3] = tested on: Bacillus subtilis; experiment: Antibacterial activity against Bacillus subtilis after overnight incubation by agar well diffusion assay; assay type: functional
[4] = tested on: B16; experiment: Cytotoxicity against mouse B16 cells after 24 to 72 hrs by MTT assay; assay type: functional, cell-based
Summary of the method: (§1)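 Cells (from Kunming Medical University) seeded at 5 × 10^4 cells/mL, preincubated 24 h at 37 °C, then given graded concentrations of test chemical in DMSO; cisplatin as positive control. MTT staining after 24, 48 and 72 h, OD 492 nm versus negative control; IC50 = concentration giving 50% cell death, from concentration–viability plot.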

[5] = Cytotoxicity against human MDA-MB-435S cells after 24 to 72 hrs by MTT assay; assay type: functional, cell-based; summary of the method: as §1
[6] = tested on: ACHN; experiment: Cytotoxicity against human ACHN cells after 24 to 72 hrs by MTT assay; assay type: functional, cell-based; summary of the method: as §1
[7] = tested on: CFPAC-1; experiment: Cytotoxicity against human CFPAC-1 cells after 24 to 72 hrs by MTT assay; assay type: functional, cell-based; summary of the method: as §1
[8] = tested on: HCT-116; experiment: Cytotoxicity against human HCT116 cells after 24 to 72 hrs by MTT assay; assay type: functional, cell-based; summary of the method: as §1

MIC [1] | MIC [2] | MIC [3] | Compound | IC50 [4] | IC50 [5] | IC50 [6] | IC50 [7] | IC50 [8]
1.19 µg/mL (≈ 3.59 µM) | 0.28 µg/mL (≈ 0.845 µM) | 0.64 µg/mL (≈ 1.93 µM) | O=C(O)c1cn(C2CC2)c2cc(N3CCNCC3)c(F)cc2c1=O [CIPROFLOXACIN] | – | – | – | – | –
1.27 µg/mL (≈ 2.76 µM) | 0.91 µg/mL (≈ 1.98 µM) | 1.65 µg/mL (≈ 3.58 µM) | CC(=O)C[C@]12C(=O)c3cccc(O)c3C(=O)[C@H]1[C@@]1(O[C@H](C)C[C@H](O)[C@H]1O)O[C@@H]1CC(=O)O[C@@H]12 [GRISEUSIN F] | 430 nM | 820 nM | 550 nM | 640 nM | 700 nM
1.47 µg/mL (≈ 3.21 µM) | 0.8 µg/mL (≈ 1.75 µM) | 1.33 µg/mL (≈ 2.9 µM) | CC(=O)C[C@]12C(=O)c3cccc(O)c3C(=O)[C@H]1[C@@]1(O[C@H](C)CC(=O)[C@H]1O)O[C@@H]1CC(=O)O[C@@H]12 [GRISEUSIN G] | 370 nM | 690 nM | 460 nM | 420 nM | 580 nM
